From ChEMBL document CHEMBL2169800 (J Med Chem, 2012)

Assays:
[1] = target: T1, Prostaglandin G/H synthase 1 (Ovis aries, UniProt P05979); experiment: Inhibition of ovine COX1 pre-incubated for 10 mins before arachidonic acid substrate addition by enzyme immunoassay
T1 sequence (P05979 whole entry): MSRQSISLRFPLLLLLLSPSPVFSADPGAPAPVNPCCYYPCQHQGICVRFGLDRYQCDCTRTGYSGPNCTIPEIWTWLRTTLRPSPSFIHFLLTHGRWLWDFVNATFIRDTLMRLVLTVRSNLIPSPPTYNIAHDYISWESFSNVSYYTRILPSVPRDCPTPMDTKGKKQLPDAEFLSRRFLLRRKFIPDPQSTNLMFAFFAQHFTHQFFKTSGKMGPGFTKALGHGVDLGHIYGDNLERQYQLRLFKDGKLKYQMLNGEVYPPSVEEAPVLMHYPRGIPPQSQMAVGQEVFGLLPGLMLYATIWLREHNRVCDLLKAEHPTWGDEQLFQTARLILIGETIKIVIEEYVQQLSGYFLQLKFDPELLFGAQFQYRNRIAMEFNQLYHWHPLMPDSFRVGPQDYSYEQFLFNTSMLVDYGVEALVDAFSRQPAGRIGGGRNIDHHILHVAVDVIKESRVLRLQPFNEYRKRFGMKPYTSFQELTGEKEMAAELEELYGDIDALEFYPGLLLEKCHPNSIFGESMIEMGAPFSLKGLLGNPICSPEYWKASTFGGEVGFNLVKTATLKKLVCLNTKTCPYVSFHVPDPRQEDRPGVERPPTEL
Outline: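 Ovine COX-1 pre-incubated with inhibitor for 10 min at 37 °C, then 5 μM arachidonic acid for 2 min at 37 °C. Stopped with HCl; PGH2 reduced to PGF2α with SnCl2 and measured by competitive EIA (PG antibody, PG-acetylcholinesterase conjugate), absorbance at 412 nm.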

[2] = target: T2, Fatty-acid amide hydrolase 1 (Rattus norvegicus, UniProt P97612); experiment: Inhibition of FAAH in rat brain homogenates pre-incubated for 10 mins before addition of [3H]anandamide and [3H]AEA substrates for 30 mins by liquid scintillation counting; type: tissue-based; details: read-out: IC50
T2 sequence (P97612 whole entry): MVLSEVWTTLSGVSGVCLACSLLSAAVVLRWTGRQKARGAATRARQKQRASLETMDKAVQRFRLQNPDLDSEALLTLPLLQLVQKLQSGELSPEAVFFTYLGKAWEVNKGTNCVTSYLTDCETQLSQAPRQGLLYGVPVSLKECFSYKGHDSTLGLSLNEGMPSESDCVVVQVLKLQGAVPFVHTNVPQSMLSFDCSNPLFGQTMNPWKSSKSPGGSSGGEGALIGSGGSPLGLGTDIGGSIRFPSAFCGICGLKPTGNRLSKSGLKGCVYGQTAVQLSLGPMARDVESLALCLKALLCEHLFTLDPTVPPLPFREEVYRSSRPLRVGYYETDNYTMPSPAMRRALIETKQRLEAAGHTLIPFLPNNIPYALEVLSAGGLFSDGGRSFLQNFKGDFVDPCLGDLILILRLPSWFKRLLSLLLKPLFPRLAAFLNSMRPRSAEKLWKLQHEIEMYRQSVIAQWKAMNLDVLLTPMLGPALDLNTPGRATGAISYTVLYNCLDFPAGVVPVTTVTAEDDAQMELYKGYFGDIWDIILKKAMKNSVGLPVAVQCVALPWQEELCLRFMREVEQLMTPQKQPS
Outline: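 Rat whole-brain homogenate (50 ug protein/sample) in 50 mM TRIS pH 7.4, 0.05 % fatty acid free BSA; inhibitor pre-incubated 10 min, then 1 uM unlabelled AEA plus 0.6 nM [3H]-AEA added for 30 min at 37°C. Stopped with cold 1:1 CHCl3/MeOH; aqueous phase counted.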

[3] = target: T1, Prostaglandin G/H synthase 1; experiment: Inhibition of sheep COX1 pre-incubated for 5 mins before arachidonic acid substrate addition in presence of DMSO by peroxidase activity detection based oxygen electrode assay
[4] = target: T1, Prostaglandin G/H synthase 1; experiment: Inhibition of sheep COX1 pre-incubated for 5 mins before arachidonic acid substrate addition in presence of ethanol by peroxidase activity detection based oxygen electrode assay
[5] = target: T3, Prostaglandin G/H synthase 2 (Ovis aries, UniProt P79208); experiment: Inhibition of sheep COX2 pre-incubated for 5 mins before […] substrate addition by peroxidase activity detection based oxygen electrode assay
T3 sequence (P79208 whole entry): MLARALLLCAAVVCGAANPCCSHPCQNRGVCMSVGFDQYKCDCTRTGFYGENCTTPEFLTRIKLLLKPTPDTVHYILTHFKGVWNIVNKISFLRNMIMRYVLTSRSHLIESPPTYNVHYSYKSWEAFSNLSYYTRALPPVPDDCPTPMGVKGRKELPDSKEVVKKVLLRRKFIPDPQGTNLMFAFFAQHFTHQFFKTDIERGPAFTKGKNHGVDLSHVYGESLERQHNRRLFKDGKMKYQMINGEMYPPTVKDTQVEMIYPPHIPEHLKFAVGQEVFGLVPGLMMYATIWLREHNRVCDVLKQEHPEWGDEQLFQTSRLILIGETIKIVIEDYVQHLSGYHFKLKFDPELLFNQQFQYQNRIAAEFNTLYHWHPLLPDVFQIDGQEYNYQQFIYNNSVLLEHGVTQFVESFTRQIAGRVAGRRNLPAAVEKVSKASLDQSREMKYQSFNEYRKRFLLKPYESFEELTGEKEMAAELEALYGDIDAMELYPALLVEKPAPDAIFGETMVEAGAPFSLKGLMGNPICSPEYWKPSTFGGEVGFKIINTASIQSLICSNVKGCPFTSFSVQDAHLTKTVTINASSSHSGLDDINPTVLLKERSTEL

[6] = target: T4, Prostaglandin G/H synthase 2 (Homo sapiens) (UniProt P35354); experiment: Inhibition of human COX2 at 30 uM pre-incubated for 10 mins before substrate addition by enzyme immunoassay
T4 sequence (whole entry): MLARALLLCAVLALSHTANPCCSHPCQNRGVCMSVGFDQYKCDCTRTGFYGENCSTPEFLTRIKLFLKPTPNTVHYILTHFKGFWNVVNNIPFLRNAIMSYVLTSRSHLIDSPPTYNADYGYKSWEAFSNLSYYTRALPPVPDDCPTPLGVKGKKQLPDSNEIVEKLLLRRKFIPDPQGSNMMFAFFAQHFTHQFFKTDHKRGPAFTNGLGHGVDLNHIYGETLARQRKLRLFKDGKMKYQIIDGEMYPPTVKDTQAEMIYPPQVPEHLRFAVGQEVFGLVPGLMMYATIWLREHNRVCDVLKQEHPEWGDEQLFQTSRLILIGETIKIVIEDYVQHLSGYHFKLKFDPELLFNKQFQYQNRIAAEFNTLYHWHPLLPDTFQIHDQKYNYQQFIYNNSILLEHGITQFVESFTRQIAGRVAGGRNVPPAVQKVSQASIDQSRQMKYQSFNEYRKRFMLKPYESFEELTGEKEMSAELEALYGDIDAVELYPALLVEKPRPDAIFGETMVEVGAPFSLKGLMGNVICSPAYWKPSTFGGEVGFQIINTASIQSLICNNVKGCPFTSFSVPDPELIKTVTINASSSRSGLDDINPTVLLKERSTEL
Outline: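 Human COX-2 pre-incubated with inhibitor 10 min at 37 °C, then 5 μM arachidonic acid for 2 min at 37 °C. Reaction stopped with HCl, PGH2 reduced to PGF2α by SnCl2, and PGF2α quantified by competitive EIA with PG-acetylcholinesterase conjugate, absorbance 412 nm. Single test concentration 30 μM.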

[7] = target: T2, Fatty-acid amide hydrolase 1; experiment: Inhibition of FAAH in Sprague-Dawley rat cerebellum membranes pre-incubated for 10 mins before addition of [3H]AEA substrate in presence of ethyl alcohol by liquid scintillation counting; type: cell membranes, Membrane

Cc1cccnc1NC(=O)C(C)c1ccc(CC(C)C)cc1 (configuration not stated)
IC50 [1]: 170 µM | IC50 [2]: 66 µM | IC50 [3]: 60 µM | IC50 [4]: 240 µM | IC50 [5]: 20 µM | inhibition [6]: 30% | IC50 [7]: 0.5 µM
